Calls of active or inactive are those of the source. The calls are words filed in the database; no cut-off is given here.
Tested on: not listed separately
Test: Selectivity index, ratio of CC50 for human MT4 cells to EC50 for Human immunodeficiency virus 1 NL4-3 infected in human MT4 cells
Type: toxicity, cell-based
Settings: read-out: Ratio CC50/EC50
How it was run: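 SI = CC50/EC50. CC50 is from a 3-day CytoTox-Glo assay on MT4 cells. EC50 is from MT4 cells infected with 50 TCID50/well NL4-3 Nanoluc-sec and given graded compound, with supernatant luciferase read on day 3 as 50% reduction.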

`C/C=C(/C)C(=O)O[C@H]1C(C)=C[C@]23C(=O)[C@@H](C=C(CO)[C@@H](O)[C@]12O)[C@H]1[C@@H](C[C@H]3C)C1(C)C` [INGENOL MEBUTATE] and `CC1=C[C@]23C(=O)[C@@H](C=C(CO)[C@@H](O)[C@]2(O)[C@H]1OC(=O)c1ccc2ccccc2c1)[C@H]1[C@@H](C[C@H]3C)C1(C)C` cannot be ordered by selectivity ratio: greater than 2070 for the first, greater than 6150 for the second.

`CC1=C[C@@H]2C(=O)[C@]3(C=C(C)[C@H](OC(=O)c4ccc5ccccc5c4)[C@@]3(O)[C@@H]1O)[C@H](C)C[C@@H]1[C@H]2C1(C)C` and `CC1=C[C@@H]2C(=O)[C@]3(C=C(C)[C@H](OC(=O)c4ccccc4)[C@@]3(O)[C@@H]1O)[C@H](C)C[C@@H]1[C@H]2C1(C)C` cannot be ordered by selectivity ratio: greater than 543 for the first, greater than 302 for the second.

`CCCCCCCCCCCC(=O)O[C@@]12C[C@@H](C)[C@]34C=C(C)[C@H](OC(=O)C(C)C(C)C)[C@@]3(O)[C@H](O)C(CO)=C[C@H](C4=O)[C@@H]1C2(C)C` (some centres not stated) and `CCCCCCCCCCCC(=O)O[C@@]12C[C@@H](C)[C@]34C=C(C)[C@H](O)[C@@]3(O)[C@H](O)C(CO)=C[C@H](C4=O)[C@@H]1C2(C)C` cannot be ordered by selectivity ratio: greater than 7500 for the first, greater than 273 for the second.

`COc1ccc(C(=O)O[C@@H]2C(C)=C[C@@H]3C(=O)[C@]4(C=C(C)[C@H](O)[C@@]24O)[C@H](C)C[C@@H]2[C@H]3C2(C)C)cc1` and `CC1=C[C@@H]2C(=O)[C@]3(C=C(C)[C@H](O)[C@@]3(O)[C@@H]1OC(=O)c1ccccc1)[C@H](C)C[C@@H]1[C@H]2C1(C)C` cannot be ordered by selectivity ratio: greater than 20 for the first, greater than 216 for the second.

`CC(=O)O[C@H]1C(C)=C[C@]23C(=O)[C@@H](C=C(C)[C@@H](OC(=O)c4ccccc4)[C@]12O)[C@H]1[C@@H](C[C@H]3C)C1(C)C` and `CC1=C[C@@H]2C(=O)[C@]3(C=C(C)[C@H](O)[C@@]3(O)[C@@H]1OC(=O)/C=C/c1ccccc1)[C@H](C)C[C@@H]1[C@H]2C1(C)C` cannot be ordered by selectivity ratio: greater than 23 for the first, greater than 22 for the second.

Tested on: Human immunodeficiency virus 1
Test: Potency index, ratio AZT EC50 to test compound EC50 for Human immunodeficiency virus 1 NL4-3 infected in human MT4 cells
Type: functional
Settings: not given

With `CC1=C[C@]23C(=O)[C@@H](C=C(CO)[C@@H](O)[C@]2(O)[C@H]1OC(=O)c1ccc2ccccc2c1)[C@H]1[C@@H](C[C@H]3C)C1(C)C` the “Ratio EC50” value was 10.

Tested on: Human immunodeficiency virus 1
Test: Antiviral activity against Human immunodeficiency virus 1 NL4-3 infected in human MT4 cells measured on day 3 post infection by Nano-Glo luciferase reporter gene assay
Type: functional, organism-based
Settings: Human immunodeficiency virus 1, NL4-3, MT4, 72 h
How it was run: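 HIV-1 NL4-3 Nanoluc-sec reporter virus at 50 TCID50/well infects MT4 cells (1 × 10⁵ cells/mL) in the presence of graded compound concentrations. On day 3 post-infection, supernatant is assayed for secreted NanoLuc luciferase.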

Going from `C/C=C(/C)C(=O)O[C@H]1C(C)=C[C@]23C(=O)[C@@H](C=C(CO)[C@@H](O)[C@]12O)[C@H]1[C@@H](C[C@H]3C)C1(C)C` [INGENOL MEBUTATE] to `CC1=C[C@]23C(=O)[C@@H](C=C(CO)[C@@H](O)[C@]2(O)[C@H]1OC(=O)c1ccc2ccccc2c1)[C@H]1[C@@H](C[C@H]3C)C1(C)C`, the EC50 falls from 4.5 nM to 1.3 nM (3.5-fold). The second is the more potent here.

Going from `CC1=C[C@@H]2C(=O)[C@]3(C=C(C)[C@H](OC(=O)c4ccc5ccccc5c4)[C@@]3(O)[C@@H]1O)[C@H](C)C[C@@H]1[C@H]2C1(C)C` to `CC1=C[C@@H]2C(=O)[C@]3(C=C(C)[C@H](OC(=O)c4ccccc4)[C@@]3(O)[C@@H]1O)[C@H](C)C[C@@H]1[C@H]2C1(C)C`, the EC50 rises from 15.1 nM to 30.5 nM (2-fold).

Compared with `CCCCCCCCCCCC(=O)O[C@@]12C[C@@H](C)[C@]34C=C(C)[C@H](OC(=O)C(C)C(C)C)[C@@]3(O)[C@H](O)C(CO)=C[C@H](C4=O)[C@@H]1C2(C)C` (some centres not stated), `CCCCCCCCCCCC(=O)O[C@@]12C[C@@H](C)[C@]34C=C(C)[C@H](O)[C@@]3(O)[C@H](O)C(CO)=C[C@H](C4=O)[C@@H]1C2(C)C` is 42-fold higher in EC50: 0.8 nM for the first, 33.7 nM for the second.

First: COc1ccc(C(=O)O[C@@H]2C(C)=C[C@@H]3C(=O)[C@]4(C=C(C)[C@H](O)[C@@]24O)[C@H](C)C[C@@H]2[C@H]3C2(C)C)cc1
Second: CC1=C[C@@H]2C(=O)[C@]3(C=C(C)[C@H](O)[C@@]3(O)[C@@H]1OC(=O)c1ccccc1)[C@H](C)C[C@@H]1[C@H]2C1(C)C
The EC50 of the first is 10-fold higher: 434 nM for the first, 42.6 nM for the second.

`CC(=O)O[C@H]1C(C)=C[C@]23C(=O)[C@@H](C=C(C)[C@@H](OC(=O)c4ccccc4)[C@]12O)[C@H]1[C@@H](C[C@H]3C)C1(C)C` and `CC1=C[C@@H]2C(=O)[C@]3(C=C(C)[C@H](O)[C@@]3(O)[C@@H]1OC(=O)/C=C/c1ccccc1)[C@H](C)C[C@@H]1[C@H]2C1(C)C` are within 1.5-fold of each other in EC50: 367 nM for the first, 396 nM for the second.

Tested on: Human immunodeficiency virus 1
Test: Reactivation of latent HIV1 infected in human J-Lat A2 cells assessed as increase in GFP expression at 10 to 50 nM after 72 hrs by flow cytometric method
Type: functional, organism-based
Settings: not given
How it was run: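 J-Lat (A2) cells (1×10⁶ cells/well) incubated with various concentrations of latency reversing agents at 37 °C for 72 h. GFP-expressing cells are quantified by flow cytometry.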

For `C/C=C(/C)C(=O)O[C@H]1C(C)=C[C@]23C(=O)[C@@H](C=C(CO)[C@@H](O)[C@]12O)[C@H]1[C@@H](C[C@H]3C)C1(C)C` [INGENOL MEBUTATE], the Activity was “Active”.
In the case of `CC1=C[C@]23C(=O)[C@@H](C=C(CO)[C@@H](O)[C@]2(O)[C@H]1OC(=O)c1ccc2ccccc2c1)[C@H]1[C@@H](C[C@H]3C)C1(C)C`, the Activity is reported as “Active”.

Tested on: not listed separately
Test: Cytotoxicity against human U937 cells after 3 days by CytoTox-Glo assay
Type: cell-based, U-937
Settings: not given
How it was run: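 U937 cytotoxicity is run by the same method as for MT4: 3-day culture with various compound concentrations, CytoTox-Glo read-out, and CC50 taken as 50% reduction of viability.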

Compound `CC1=C[C@]23C(=O)[C@@H](C=C(CO)[C@@H](O)[C@]2(O)[C@H]1OC(=O)c1ccc2ccccc2c1)[C@H]1[C@@H](C[C@H]3C)C1(C)C` has a CC50 at 72 h greater than 20000 nM.

Tested on: MT4
Test: Cytotoxicity against human MT4 cells after 3 days by CytoTox-Glo assay
Type: cell-based
Settings: mt4, 72 h
How it was run: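 MT4 cells cultured for 3 days with various compound concentrations. Cytotoxicity is read by CytoTox-Glo following the manufacturer's protocol. CC50 = concentration causing 50% reduction of cell viability.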

`Cc1cn([C@H]2C[C@H](N=[N+]=[N-])[C@@H](CO)O2)c(=O)[nH]c1=O` [ZIDOVUDINE] and `C/C=C(/C)C(=O)O[C@H]1C(C)=C[C@]23C(=O)[C@@H](C=C(CO)[C@@H](O)[C@]12O)[C@H]1[C@@H](C[C@H]3C)C1(C)C` [INGENOL MEBUTATE] cannot be ordered by CC50: greater than 400 nM for the first, greater than 9300 nM for the second.

`CC1=C[C@@H]2C(=O)[C@]3(C=C(C)[C@H](OC(=O)c4ccc5ccccc5c4)[C@@]3(O)[C@@H]1O)[C@H](C)C[C@@H]1[C@H]2C1(C)C` and `CC1=C[C@]23C(=O)[C@@H](C=C(CO)[C@@H](O)[C@]2(O)[C@H]1OC(=O)c1ccc2ccccc2c1)[C@H]1[C@@H](C[C@H]3C)C1(C)C` cannot be ordered by CC50: greater than 8200 nM for the first, greater than 8000 nM for the second.

`CCCCCCCCCCCC(=O)O[C@@]12C[C@@H](C)[C@]34C=C(C)[C@H](OC(=O)C(C)C(C)C)[C@@]3(O)[C@H](O)C(CO)=C[C@H](C4=O)[C@@H]1C2(C)C` (some centres not stated) and `CCCCCCCCCCCC(=O)O[C@@]12C[C@@H](C)[C@]34C=C(C)[C@H](O)[C@@]3(O)[C@H](O)C(CO)=C[C@H](C4=O)[C@@H]1C2(C)C` cannot be ordered by CC50: greater than 6200 nM for the first, greater than 9200 nM for the second.

`COc1ccc(C(=O)O[C@@H]2C(C)=C[C@@H]3C(=O)[C@]4(C=C(C)[C@H](O)[C@@]24O)[C@H](C)C[C@@H]2[C@H]3C2(C)C)cc1` and `CC1=C[C@@H]2C(=O)[C@]3(C=C(C)[C@H](O)[C@@]3(O)[C@@H]1OC(=O)c1ccccc1)[C@H](C)C[C@@H]1[C@H]2C1(C)C` cannot be ordered by CC50: greater than 8600 nM for the first, greater than 9200 nM for the second.

`CC1=C[C@@H]2C(=O)[C@]3(C=C(C)[C@H](OC(=O)c4ccccc4)[C@@]3(O)[C@@H]1O)[C@H](C)C[C@@H]1[C@H]2C1(C)C` and `CC(=O)O[C@H]1C(C)=C[C@]23C(=O)[C@@H](C=C(C)[C@@H](OC(=O)c4ccccc4)[C@]12O)[C@H]1[C@@H](C[C@H]3C)C1(C)C` cannot be ordered by CC50: greater than 9200 nM for the first, greater than 8400 nM for the second.

`CC1=C[C@@H]2C(=O)[C@]3(C=C(C)[C@H](O)[C@@]3(O)[C@@H]1OC(=O)/C=C/c1ccccc1)[C@H](C)C[C@@H]1[C@H]2C1(C)C` gave a CC50 greater than 8700 nM.

Tested on: Human immunodeficiency virus 1
Test: Reactivation of latent HIV1 infected in human U1 cells assessed as increase in p24 production after 72 hrs by ELISA
Type: functional, organism-based
Settings: Human immunodeficiency virus 1, U1, 72 h
How it was run: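 Latently infected U1 cells (2×10⁵ cells/mL) incubated with various compound concentrations at 37 °C for 72 h. Culture supernatant p24 is measured by ELISA. EC50 = concentration activating p24 production by 50%, fitted by non-linear regression.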

Going from `C/C=C(/C)C(=O)O[C@H]1C(C)=C[C@]23C(=O)[C@@H](C=C(CO)[C@@H](O)[C@]12O)[C@H]1[C@@H](C[C@H]3C)C1(C)C` [INGENOL MEBUTATE] to `CC1=C[C@]23C(=O)[C@@H](C=C(CO)[C@@H](O)[C@]2(O)[C@H]1OC(=O)c1ccc2ccccc2c1)[C@H]1[C@@H](C[C@H]3C)C1(C)C`, the EC50 falls from 4.2 nM to 2.4 nM (1.8-fold). The second is the more potent here.
